In the library only some 1.8% were active in any assay of this set; here they are far more common.
NPY1 pot ag: potentiates or activates human NPY-Y1 receptor. P25929. hit rate 0.37% among 220,000. activation, % at 3.6 µM. NPY-Y1 expressing cells, potentiator/agonist activation; in the data active = activation above about 33%, passing the limit was not always enough;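 note: cells stimulated with NPY at EC10 then isoproterenol at EC100; 0% = low agonist plus stimulus and 100% = saturating agonist plus stimulus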
NPY2 pot ag: potentiates or activates human NPY-Y2 receptor; P49146; cells expressing NPY-Y2, potentiator/agonist read-out; activation, % at 3.6 µM; hit rate 0.45% among 220,000; in the data active = activation above about 27%;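 note: cells stimulated with NPY near EC25 plus isoproterenol at EC100; 0% = vehicle plus submaximal agonist and 100% = vehicle plus saturating agonist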
Target sequence (P49146 whole entry, looked up): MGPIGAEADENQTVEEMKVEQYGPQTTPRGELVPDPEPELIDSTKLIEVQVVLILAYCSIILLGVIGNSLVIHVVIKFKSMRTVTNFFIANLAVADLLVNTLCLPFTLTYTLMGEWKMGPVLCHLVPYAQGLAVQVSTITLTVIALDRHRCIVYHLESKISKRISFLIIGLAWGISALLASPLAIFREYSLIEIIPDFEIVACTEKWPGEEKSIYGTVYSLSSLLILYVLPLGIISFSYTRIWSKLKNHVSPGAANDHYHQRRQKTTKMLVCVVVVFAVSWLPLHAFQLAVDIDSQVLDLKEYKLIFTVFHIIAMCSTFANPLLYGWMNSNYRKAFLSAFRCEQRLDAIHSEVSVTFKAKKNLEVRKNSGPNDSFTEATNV
NPY Y2 blocker: NPY-Y2 (human) receptor antagonism; inhibition, % at 2.7 µM; AID 793; NPY-Y2 expressing cells, antagonist mode; hit rate 0.99% among 140,000; P49146; in the data active = inhibition above about 17%;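 note: 0% = vehicle with agonist challenge and 100% = reference antagonist with challenge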
NPY-Y1 antag: blocks the human neuropeptide Y Y1 receptor. inhibition, % at 3.6 µM. HEK293-CNG Y1 cells, membrane potential fluorescence; NPY at EC95, then isoproterenol. P25929. hit rate 1% among 200,000;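 active = inhibition above the campaign mean inhibition of all tested compounds plus 3 SD, cut at about 20% in these data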;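 note: 0% = DMSO wells given NPY plus isoproterenol and 100% = isoproterenol alone without NPY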
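Assay system: HEK293 cells with Y1 receptor plus CNG channel | Probe or stimulus: NPY (25 nM), isoproterenol (1 µM), Ro 20-1724 (25 µM) | Timing: Compound incubation 1 h at room temperature, readout 45 min post-stimulation | Measured by: Membrane-potential fluorescent dye readout | Benchmarks: High control isoproterenol alone, low control NPY with isoproterenol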
NPY-Y2 confirm: human NPY-Y2 potentiation or agonism, confirmation | shares compounds with NPY2 pot ag | cell-based NPY-Y2 potentiator/agonist assay | activation, % at 3.6 µM | hit rate 20% among 450 | AID 1539; in the data active = activation above about 33%
NPY-Y1 potentiator: potentiates or activates NPY-Y1, counter-screen for NPY-Y2 hits; shares compounds with NPY2 pot ag; Y1 HEK293-CNG cells, membrane potential fluorescence; activation, % at 3.6 µM; hit rate 20% among 450; AID 1651; in the data active = activation above about 45%;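 note: cells stimulated with submaximal NPY then isoproterenol with phosphodiesterase inhibitor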
NPY-Y1 ag 2: human NPY-Y1 agonism as NPY-Y2 potentiator counter-screen; shares compounds with NPY2 pot ag; hit rate 37% among 450; HEK293 Y1-CNGC, membrane potential fluorescence; activation, % at 3.6 µM;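 active = activation above the mean of DMSO-only control wells plus 3 SD, cut at about 18% in these data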;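 note: cells stimulated with 1 µM isoproterenol plus the PDE inhibitor Ro 20-1724; 0% = isoproterenol with DMSO and no NPY and 100% = 40 nM NPY; Y1 agonists lower the membrane potential dye signal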
CNGC inhibitor: blocks CNG channel activity, counter-screen for NPY-Y2 potentiators; HEK293-CNG parental, isoproterenol cAMP, membrane potential fluorescence; inhibition, % at 3.6 µM; shares compounds with NPY2 pot ag; hit rate 32% among 450;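 active = inhibition above the control-well mean plus 3 SD of those wells, cut at about 22% in these data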;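 note: 0% = DMSO with isoproterenol and 100% = DMSO without isoproterenol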
Y2 agonist ctr: NPY-Y2 agonism, counter-screen for Y2 potentiators; shares compounds with NPY2 pot ag; HEK293 Y2/CNGC cells, membrane potential fluorescence, agonist mode; activation, % at 3.6 µM; hit rate 56% among 450; AID 1710;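 active = activation above the mean of solvent-only control wells plus 3 SD, cut at about 10% in these data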;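 note: cells stimulated by isoproterenol with no NPY added so direct agonism is tested; 0% = DMSO with isoproterenol alone and 100% = NPY at EC100 plus isoproterenol; agonism lowers probe fluorescence through less cAMP and CNG channel opening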
The depositor's hits bear a star.

What do the screens show for `CN(CCc1ccccn1)C(=O)CCC1CCCN(C(=O)c2c3c(nn2C)CCCC3)C1` (stereo not given)?
NPY1 pot ag: -1.2; NPY2 pot ag: 2.0; NPY-Y1 antag: 5.2

How did COC(=O)CN1C(=S)N(c2ccc(F)cc2)C(=O)C1CC(=O)Nc1ccc(F)cc1 (stereo not given) do in these assays?
NPY1 pot ag: 10.9; NPY2 pot ag: 25.9

Results for O=C(CC1C(=O)N(c2ccccc2)C(=O)N1Cc1ccco1)Nc1ccccc1 (stereo not given) ?
NPY1 pot ag: 5.8; NPY2 pot ag: -6.1; NPY-Y1 antag: -4.3

How did COc1ccc2c(c1)c(CC(=O)Nc1nnc(C3CC3)s1)c(C)n2C(=O)c1ccc(Cl)cc1 do in these assays?
NPY1 pot ag: 48.9; NPY2 pot ag: 48.9*; NPY-Y2 confirm: 12.3; NPY-Y1 potentiator: 10.2; NPY-Y1 ag 2: 21.0*; CNGC inhibitor: -3.7; Y2 agonist ctr: 12.0*

What do the screens show for `Oc1ccccc1Nc1nc(NCc2ccccc2)c2ccccc2n1`?
NPY1 pot ag: -0.4; NPY2 pot ag: 36.3*; NPY-Y1 antag: 4.3; NPY-Y2 confirm: 46.8*; NPY-Y1 potentiator: 56.3*; NPY-Y1 ag 2: 44.6*; CNGC inhibitor: 48.0*; Y2 agonist ctr: 45.4*

Results for O=C(NCCNS(=O)(=O)c1ccccc1)c1cc(OCC(F)(F)F)ccc1OCC(F)(F)F ?
NPY1 pot ag: 8.2; NPY2 pot ag: -11.8; NPY Y2 blocker: -0.7; NPY-Y1 antag: -3.8

What do the screens show for `O=C(Nc1ccccc1N1CCOCC1)c1ccc2nc[nH]c2c1`?
NPY1 pot ag: 20.6; NPY2 pot ag: 41.3*; NPY-Y1 antag: -12.9; NPY-Y2 confirm: -6.9; NPY-Y1 potentiator: 4.3; NPY-Y1 ag 2: 1.3; CNGC inhibitor: 7.0; Y2 agonist ctr: 7.5

What do the screens show for `O=c1c2c(nc3nc(NCc4cccc(Cl)c4)[nH]n13)CCC2`?
NPY1 pot ag: -11.2; NPY2 pot ag: -1.2; NPY-Y1 antag: 9.7

Results for O=C(NN1CCN(Cc2ccccc2)CC1)c1ccc(Cl)cc1 ?
NPY1 pot ag: -0.2; NPY2 pot ag: 8.8; NPY-Y1 antag: -1.5

Results for CCCN(CCC)CC(C)(C)NS(=O)(=O)c1ccc(Cl)cc1 ?
NPY1 pot ag: 5.8; NPY2 pot ag: 1.6

How did Cc1cc2ccccc2n1CCNC(=O)c1ccc(Br)o1 do in these assays?
NPY1 pot ag: 1.1; NPY2 pot ag: -22.8; NPY-Y1 antag: -5.3

Results for CCOC(=O)c1c(C)[nH]c(C(=O)COC(=O)c2ccc(O)cc2)c1C ?
NPY1 pot ag: 8.2; NPY2 pot ag: 45.4*; NPY-Y2 confirm: -8.9; NPY-Y1 potentiator: -15.9; NPY-Y1 ag 2: -12.9; CNGC inhibitor: -11.0; Y2 agonist ctr: -3.4

Results for COc1ccc(N=c2cc(-c3ccc(OC)cc3)oc3ccccc23)cc1 ?
NPY1 pot ag: 31.2; NPY2 pot ag: 29.6*; NPY Y2 blocker: 3.4; NPY-Y1 antag: -2.4; NPY-Y2 confirm: 51.8*; NPY-Y1 potentiator: 73.5*; NPY-Y1 ag 2: 61.1*; CNGC inhibitor: 52.7*; Y2 agonist ctr: 54.4*

Results for CN(C(=O)Nc1cccc(C(F)(F)F)c1)C1CCCCC1 ?
NPY1 pot ag: 10.5; NPY2 pot ag: -10.0

Results for N#C/C(=N/Nc1ccc(OC(F)(F)F)cc1)C(N)=S ?
NPY1 pot ag: 26.9; NPY2 pot ag: 46.1*; NPY-Y2 confirm: 12.5; NPY-Y1 potentiator: 0.9; NPY-Y1 ag 2: -9.6; CNGC inhibitor: -2.3; Y2 agonist ctr: 23.4*
